As a reminder, the IC50 is the concentration needed to halve the response being measured.

Experiment [1] relates to Rattus norvegicus. The experiment can be described thus: Inhibition of hepatic cholesterol de novo synthesis in male rats after po administration; values are per cent of control.
Experiment [2] concerns the target T1, 3-hydroxy-3-methylglutaryl-coenzyme A reductase (Rattus norvegicus) (UniProt P51639).
T1 sequence (whole entry): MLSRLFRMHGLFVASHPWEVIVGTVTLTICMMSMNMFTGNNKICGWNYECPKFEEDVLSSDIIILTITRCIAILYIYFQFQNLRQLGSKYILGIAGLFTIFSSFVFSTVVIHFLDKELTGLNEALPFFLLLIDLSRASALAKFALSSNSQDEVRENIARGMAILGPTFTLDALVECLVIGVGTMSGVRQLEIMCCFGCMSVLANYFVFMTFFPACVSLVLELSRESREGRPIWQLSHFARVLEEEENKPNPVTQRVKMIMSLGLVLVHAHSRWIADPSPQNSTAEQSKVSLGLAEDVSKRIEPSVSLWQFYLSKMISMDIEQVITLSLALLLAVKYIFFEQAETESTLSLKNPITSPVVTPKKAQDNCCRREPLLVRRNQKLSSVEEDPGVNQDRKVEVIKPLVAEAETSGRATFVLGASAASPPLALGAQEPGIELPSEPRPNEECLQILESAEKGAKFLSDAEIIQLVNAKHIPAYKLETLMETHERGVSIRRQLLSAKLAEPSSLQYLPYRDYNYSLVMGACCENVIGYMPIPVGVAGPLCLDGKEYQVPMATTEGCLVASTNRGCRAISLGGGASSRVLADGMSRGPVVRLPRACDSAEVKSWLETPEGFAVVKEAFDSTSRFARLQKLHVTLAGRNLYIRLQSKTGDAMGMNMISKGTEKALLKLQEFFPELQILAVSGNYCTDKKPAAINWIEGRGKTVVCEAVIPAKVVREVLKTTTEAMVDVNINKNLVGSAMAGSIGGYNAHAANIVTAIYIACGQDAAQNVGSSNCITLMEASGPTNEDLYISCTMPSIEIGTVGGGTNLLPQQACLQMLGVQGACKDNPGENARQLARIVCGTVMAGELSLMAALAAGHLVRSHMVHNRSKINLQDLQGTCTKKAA
The experiment can be described thus: In vitro inhibition of solubilized, partially purified rat liver HMG-CoA reductase relative to mevinolin.

Experiment [3] deals with T2, 3-hydroxy-3-methylglutaryl-coenzyme A reductase (Homo sapiens, UniProt P04035).
T2 sequence (P04035 whole entry): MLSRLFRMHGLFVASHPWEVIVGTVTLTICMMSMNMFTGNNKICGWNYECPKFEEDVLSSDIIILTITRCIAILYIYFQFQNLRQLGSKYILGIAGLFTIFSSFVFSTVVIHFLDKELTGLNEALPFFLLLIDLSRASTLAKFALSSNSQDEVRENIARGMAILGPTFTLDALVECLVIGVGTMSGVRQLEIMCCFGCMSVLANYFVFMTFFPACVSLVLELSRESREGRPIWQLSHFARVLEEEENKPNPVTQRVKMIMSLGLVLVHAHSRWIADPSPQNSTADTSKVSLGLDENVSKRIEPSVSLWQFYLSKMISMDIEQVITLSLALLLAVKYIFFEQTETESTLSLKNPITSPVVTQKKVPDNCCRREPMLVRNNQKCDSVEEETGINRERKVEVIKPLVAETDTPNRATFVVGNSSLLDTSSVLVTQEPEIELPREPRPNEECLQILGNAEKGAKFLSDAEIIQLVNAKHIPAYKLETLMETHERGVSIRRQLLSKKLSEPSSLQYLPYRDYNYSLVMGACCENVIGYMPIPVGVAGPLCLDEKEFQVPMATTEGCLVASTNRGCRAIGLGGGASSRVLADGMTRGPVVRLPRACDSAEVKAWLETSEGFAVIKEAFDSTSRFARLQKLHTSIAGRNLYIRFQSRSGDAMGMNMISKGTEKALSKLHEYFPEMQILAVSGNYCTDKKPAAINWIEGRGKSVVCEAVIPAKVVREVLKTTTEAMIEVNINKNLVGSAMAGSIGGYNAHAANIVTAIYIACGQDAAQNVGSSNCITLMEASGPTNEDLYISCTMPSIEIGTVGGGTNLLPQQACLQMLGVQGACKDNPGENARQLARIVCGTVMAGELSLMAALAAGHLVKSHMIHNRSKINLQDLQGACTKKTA
The experiment can be described thus: Inhibition of cellular HMG-CoA reductase in cultures of hepatic cells (HEP G2, a human hepatoma cell line). In kind it is cell-based. The procedure, abridged:
(§1)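 HEP G2 human hepatoma cells in culture; cellular HMG-CoA reductase inhibition read as reduced incorporation of sodium [14C]acetate into cholesterol; IC50 values varied somewhat between cell batches. Assay system as in the preceding paper.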

Experiment [4] concerns Oryctolagus cuniculus. The experiment can be described thus: Percent decrease in total plasma cholesterol in rabbit was determined after oral administration of a dose of 20 mg/kg for 10 days. In kind it is functional. The arrangement: scale not given: the % may be the effect or the level left. In a few lines: (§2)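 Normally fed normolipemic rabbits given oral doses repeatedly (20 mg/kg for 10 days, n = 6; 10 mg/kg for 6 days, n = 4); total plasma cholesterol decrease expressed as percent.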

In experiment [5] the target is T3, 3-hydroxy-3-methylglutaryl-coenzyme A reductase (Homo sapiens) (UniProt P04035).
T3 sequence (whole entry): T2 sequence (P04035 whole entry)
Briefly: Inhibition of cellular HMG-CoA reductase in cultures of hepatic cells (HEP G2, a human hepatoma cell line) relative to mevinolin. In kind it is cell-based. The procedure, abridged: as §1

The target in experiment [6] is T4, 3-hydroxy-3-methylglutaryl-coenzyme A reductase (Rattus norvegicus, UniProt P51639).
T4 sequence (P51639 whole entry): T1 sequence (whole entry)
Briefly: In vitro inhibition of HMG-CoA reductase of rat liver.

For experiment [7], the system named is Canis familiaris. The experiment can be described thus: Percent increase in plasma HDL-cholesterol in dog was determined after oral administration of a dose of 20 mg/kg for 14 days. In kind it is functional, Canis lupus familiaris. In a few lines: (§3)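 Normally fed male beagle dogs (n = 4) given drug orally each day (20 mg/kg for 14 days or 10 mg/kg for 19 days); plasma LDL- and HDL-cholesterol followed as percent change.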

In experiment [8] the test system is Rattus norvegicus. Briefly: Inhibition of hepatic cholesterol de novo synthesis in male rats after po administration, relative to mevinolin. The experiment is classed as functional. The procedure, abridged: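 Male rats dosed orally. […] Dose 5 mg/kg bw for lactone form, optically pure; 10 mg/kg bw for racemic sodium salts. Potency expressed against optically pure mevinolin tested under the same conditions.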

The test system of experiment [9] is Canis familiaris. The experiment can be described thus: Percent decrease in plasma LDL-cholesterol in dog was determined after oral administration of a dose of 20 mg/kg for 14 days. The experiment is classed as functional, Canis lupus familiaris. The arrangement: scale not given: the % may be the effect or the level left. In a few lines: as §3
Experiment [10] relates to Oryctolagus cuniculus. The experiment can be described thus: Percent decrease in total plasma cholesterol in rabbit was determined after oral administration of a dose of 10 mg/kg for 6 days. In kind it is functional. On the set-up: scale not given: the % may be the effect or the level left. In a few lines:
as §2

Experiment [11] concerns Rattus norvegicus. The experiment can be described thus: Inhibition of hepatic cholesterol de novo synthesis in male rats after po administration,; values are per cent of control.
The subject of experiment [12] is Canis familiaris. Briefly: Percent decrease in plasma LDL-cholesterol in dog was determined after oral administration of a dose of 10 mg/kg for 19 days. The experiment is classed as functional, Canis lupus familiaris. The arrangement: scale not given: the % may be the effect or the level left. The procedure, abridged:
as §3

The subject of experiment [13] is Canis familiaris. Briefly: Percent increase in plasma HDL-cholesterol in dog was determined after oral administration of a dose of 10 mg/kg for 19 days. The experiment is classed as functional, Canis lupus familiaris. In a few lines:
as §3

As to `CC(C)c1c(/C=C/[C@@H](O)C[C@@H](O)CC(=O)[O-])c(-c2ccc(F)cc2)cn1-c1ccccc1.[Na+]`, the “level, % of control” value in [1] was 5.5%.
Regarding `CC(C)c1c(CCC(O)CC(O)CC(=O)[O-])c(-c2ccc(F)cc2)cn1-c1ccccc1.[Na+]` (racemic), the Relative potency in experiment [2] is 128; in experiment [5] it was over 500; in experiment [8], 250. The IC50 in experiment [3] was under 0.01 µM; in experiment [6], 0.006 µM. The Activity was 34% in [4], 14% in experiment [7] and 48% in [9]. For the same molecule, the “level, % of control” value in [1] is given as 5.6%.
In [2], `CC(C)c1c(CC[C@@H](O)C[C@@H](O)CC(=O)O)c(-c2ccc(F)cc2)cn1C(C)C` [listing 1 of 2 here] returned a Relative potency of 85.
`CC(C)c1c(CC[C@@H](O)C[C@@H](O)CC(=O)O)c(-c2ccc(F)cc2)cn1C(C)C` [listing 2 of 2 here] displayed an IC50 in [6] of 0.009 µM.
On to `Cc1c(-c2ccc(F)cc2)c(CC[C@@H](O)C[C@@H](O)CC(=O)O)c(C(C)C)n1-c1ccccc1` (racemic) [listing 1 of 2 here], for which, in experiment [6], the IC50 came to 0.005 µM.
For the molecule `Cc1c(/C=C/[C@@H](O)C[C@@H](O)CC(=O)O)c(-c2ccc(F)cc2)c(C)n1-c1ccccc1`, the results for the Relative potency in [2] and in [5] were 3 and 1, respectively. In addition, the IC50 came out at 5 µM in experiment [3] and 0.25 µM in experiment [6].
`Cc1c(CC[C@@H](O)C[C@@H](O)CC(=O)O)c(-c2ccc(F)cc2)c(C)n1-c1ccccc1`: the Relative potency in experiment [2] was found to be 11; in experiment [5], 9. For the same molecule, the IC50 in [3] turned out to be 0.57 µM; in experiment [6] it was 0.07 µM.
Consider `CC(C)c1c(CC[C@@H](O)C[C@@H](O)CC(=O)[O-])c(-c2ccc(F)cc2)cn1C(C)C.[Na+]` (racemic), for which the IC50 in experiment [3] was found to be 0.002 µM; in experiment [6] it was 0.018 µM. In addition, the Activity in experiment [10] was 42%. This molecule registered a Relative potency in experiment [8] of 156. For the same molecule, the “level, % of control” value in experiment [1] is 9%.
For the molecule `CC[C@H](C)C(=O)O[C@H]1C[C@@H](C)C=C2C=C[C@H](C)[C@H](CC[C@@H]3C[C@@H](O)CC(=O)O3)[C@H]21` [LOVASTATIN], the “level, % of control” value in [11] worked out at 14%. Besides, the Activity in experiment [12] was -18%; in [13] it was 2%; in experiment [10] it was 25%.
In the case of `CC(C)c1c(/C=C/[C@H](O)C[C@@H](O)CC(=O)O)c(-c2ccc(F)cc2)cn1C1CCCCC1`, the Relative potency turned out to be 12 in experiment [2] and 47 in experiment [5]. In addition, the figures for the 50% inhibitory concentration (IC50) in [3] and in [6] were 0.106 µM and 0.069 µM, respectively.
The molecule `CC(C)c1c(CC[C@@H](O)C[C@@H](O)CC(=O)O)c(-c2ccc(F)cc2)cn1-c1ccccc1` showed a Relative potency in experiment [2] of 257. In [6], inhibition was half-maximal at 0.003 µM (IC50).
Regarding `Cc1c(/C=C/[C@@H](O)C[C@@H](O)CC(=O)O)c(-c2ccc(F)cc2)cn1C(C)C`, the Relative potency worked out at 2 in [2] and 1 in [5]. Further, the concentration for half-maximal inhibition (IC50) in experiment [3] is 6 µM; in [6], 0.33 µM.
As to `Cc1c(-c2ccc(F)cc2)c(CC[C@@H](O)C[C@@H](O)CC(=O)O)c(C(C)C)n1-c1ccccc1` [listing 1 of 2 here], in [6], inhibition was half-maximal at 0.0025 µM (IC50).
In the case of `Cc1c(CC[C@@H](O)C[C@@H](O)CC(=O)O)c(-c2ccc(F)cc2)cn1C(C)C`, the values for the Relative potency in experiment [2] and in experiment [5] were 9 and 19, respectively. Also, the figures for the IC50 in [3] and in experiment [6] were 0.27 µM and 0.1 µM, respectively.
As for `CC(C)c1c(CC[C@@H](O)C[C@@H](O)CC(=O)O)c(-c2ccc(F)cc2)cn1C(C)C` (racemic), the Relative potency in [2] came out at 42; in experiment [5], 2500.
In the case of `CC(C)c1c(CC[C@@H](O)C[C@@H](O)CC(=O)[O-])c(-c2ccc(F)cc2)cn1C1CCCCC1.[Na+]`, in experiment [1], the “level, % of control” value was found to be 6%.
Regarding `Cc1c(-c2ccc(F)cc2)c(CC[C@@H](O)C[C@@H](O)CC(=O)O)c(C(C)C)n1-c1ccccc1` [listing 2 of 2 here], the Relative potency in [2] was determined as 300.
With `Cc1c(-c2ccc(F)cc2)c(CC[C@@H](O)C[C@@H](O)CC(=O)O)c(C(C)C)n1-c1ccccc1` (racemic) [listing 2 of 2 here], the Relative potency in [2] stood at 149.

Source of the values: ChEMBL document CHEMBL1124968, “Synthesis and biological activity of new HMG-CoA reductase inhibitors. 2. Derivatives of 7-(1H-pyrrol-3-yl)-substituted-3,5-dihydroxyhept-6(E)-enoic (-heptanoic) acids” (J Med Chem, 1990).
